Source: PubChem BioAssay
DNMT1 inh: inhibitors of human DNMT1. P26358. DNMT1 molecular beacon, Hinp1I cleavage, fluorescence. inhibition (reported as % activation of signal), % at 10 µM. 0.83% of 360,000 active. AID 588458; in the data active = inhibition above about 50%
STEP inh: blocks human striatal-enriched tyrosine phosphatase; P54829; recombinant STEP, OMFP fluorogenic substrate, fluorescence; inhibition, % at 20 µM; 0.25% of 360,000 active;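 active = inhibition at 20 µM, scaled per plate between control wells, above about 37%, limit read from the data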
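Material: STEP (striatal-enriched tyrosine phosphatase) enzyme, cell-free | Medium: 50 mM Bis-Tris pH 6.0 with 2.5 mM DTT and 0.005% Tween 20 | Read-out: Percent inhibition scaled to no-enzyme and uninhibited-enzyme controls, plate-pattern corrected | Signal: Fluorescence read at 480 nm ex / 540 nm em | Times: 20 min reaction, room temperature, in the dark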
SUMO1 PPI mod: alters human SUMO1 binding to SIM partners. P63165. SUMO1 binding to a labelled peptide, TR-FRET, 1 h. 0.33% of 360,000 active. inhibition, % at 20 µM; in the data active = inhibition above about 37%
Target sequence (P63165 whole entry, looked up): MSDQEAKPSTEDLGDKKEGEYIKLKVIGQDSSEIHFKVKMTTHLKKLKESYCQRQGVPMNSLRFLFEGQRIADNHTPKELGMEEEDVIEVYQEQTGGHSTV
LMPTP block: LMPTP (human) inhibition. recombinant LMPTP-A, OMFP fluorogenic substrate, fluorescence intensity. inhibition, % at 20 µM. 0.22% of 360,000 active. AID 651560;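 active = compounds that cut the enzyme signal by at least half of the control window in the single-dose screen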
Target sequence (P24666 whole entry, looked up): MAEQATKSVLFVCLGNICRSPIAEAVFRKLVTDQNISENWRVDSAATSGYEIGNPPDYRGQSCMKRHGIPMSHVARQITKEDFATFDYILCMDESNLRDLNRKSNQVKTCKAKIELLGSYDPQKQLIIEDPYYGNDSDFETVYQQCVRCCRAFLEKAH
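Assay system: LMPTP-A, protein tyrosine phosphatase of low molecular weight / Medium: pH 6.0 Bis-Tris buffer with DTT and Triton X-100 / Schedule: 50 min enzyme reaction at room temperature, protected from light / Measured by: endpoint fluorescence intensity from OMFP dephosphorylation / Read-out basis: % inhibition relative to no-enzyme and uninhibited control wells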
Scp-1 inhibitor: Scp-1 (human) phosphatase inhibition. Q9GZU7. Recombinant Scp1, phosphopeptide, malachite green phosphate absorbance. inhibition, % at 20 µM. 0.88% of 340,000 active. AID 493091;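 active = inhibition above about 50% at 20 µM, limit read from the data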
Target sequence (Q9GZU7 76-261 limits assumed): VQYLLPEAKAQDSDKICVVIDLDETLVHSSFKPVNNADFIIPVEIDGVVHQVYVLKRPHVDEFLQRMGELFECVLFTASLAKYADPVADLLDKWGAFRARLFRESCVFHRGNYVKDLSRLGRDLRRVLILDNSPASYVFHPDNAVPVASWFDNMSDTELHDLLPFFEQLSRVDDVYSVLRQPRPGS
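Test system: SCP-1 phosphatase catalytic domain, residues 76-261 | Compound dosing: One concentration, 20 µM, with 1.0% DMSO | Schedule: 45 min room-temperature reaction, 5 min colour, 30 min stabiliser | Detection: Absorbance at 630 nm | Read-out basis: % inhibition of SCP-1 phosphate liberation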
NadD block: inhibitors of Staphylococcus aureus NadD; inhibition, % at 20 µM; purified NadD enzyme, colorimetric absorbance read-out; 0.78% of 360,000 active; in the data active = inhibition above about 26%
Of the large screens only hits and unclear results are named; the others gave an inactive call; ! = not active in a repeat. A selection: hits, their analogues and other compounds. The true share with any hit is near 2.4%.

N#C/C(C(=O)NCCc1ccccc1)=C1/N=C(NC(=O)c2cccs2)c2ccccc21	SUMO1 PPI mod 48.2
CC(C)(C)c1ccc2c(c1)OC(C(=O)N/N=C\c1ccncc1)CO2 (stereo not given)	none
CCC1CCCCN1CCCNC(=O)CN1C(=O)COc2ccc(S(=O)(=O)N3CCC(C)CC3)cc21 (stereo not given)	SUMO1 PPI mod 40
COC(=O)c1c(C)[nH]c(C(=O)COC(=O)Cn2cc(C(F)(F)F)ccc2=O)c1C	none
O=C(Nc1ccc(C(F)(F)F)cc1)c1ccc(NC(=O)C2CCCO2)cc1 (stereo not given)	STEP inh 51.6
COc1ccc(C(=O)CC(=O)C(=O)Nc2cc(C)ccc2C)cc1	none
CC[n+]1c(/C=C(\C)Nc2ccccc2)sc2ccccc21	Scp-1 inhibitor 78.8
O=C(C[n+]1cccc(C(=O)Nc2ccccc2)c1)c1ccc(Cl)cc1	none (no result: DNMT1 inh, STEP inh, Scp-1 inhibitor)
N#CC(C(=O)Nc1cccc(Cl)c1)=C1Nc2ccccc2N1	SUMO1 PPI mod 62
O=C(NCc1cccnc1)c1ccc(NC(=O)c2ccc([N+](=O)[O-])cc2)cc1	none
CC1Nc2ncnc(N3CCc4ccccc4C3)c2N(Cc2ccc(Br)cc2)C1=O (stereo not given)	NadD block 45!
Cc1sc(NC(=O)CSc2nnc3scc(-c4ccccc4)n23)c(C#N)c1C	SUMO1 PPI mod 45
COc1cccc(-n2c(SCC(=O)Nc3cc(C)on3)nc3c([nH]c4ccccc43)c2=O)c1	none
CC(C)=CC(=O)Nc1nc2ccc([N+](=O)[O-])cc2s1	none
CCOC(=O)C1(CCCc2ccccc2)CCN(C(=O)c2cc(C)nn2CC)CC1	SUMO1 PPI mod 43
Cc1ccc2c(COC(=O)C3CSC4(C)CCC(=O)N34)cc(=O)oc2c1C (stereo not given)	none
COc1cc(O)c2c(c1)OC(c1ccc(O)cc1)CC2=O (stereo not given)	none
O=C(N/N=C1\C(=O)c2cccc3cccc1c23)c1ccc(O)cc1	SUMO1 PPI mod 41.3
CCCCn1c(N)c(N(CCC(C)C)C(=O)c2cc(-c3ccco3)nc3ccccc23)c(=O)[nH]c1=O	Scp-1 inhibitor 61
CSCC[C@H](NC(=O)c1cccc(S(=O)(=O)N2CCN(C)CC2)c1)c1nc2ccccc2[nH]1	none
CCn1c(CSc2ncccn2)nnc1SCC(=O)N1CCc2ccccc21	none
COc1ccc(-c2ccc3c(c2)S(=O)(=O)c2cccc(C(=O)NCCOc4ccccc4)c2C3=O)cc1OC	none
CCCNS(=O)(=O)c1ccc(OC)c(Cl)c1Cl	none
COc1ccc(NC(=O)Nc2cccc3c2O[C@H](CN(C)C(=O)Nc2ccccc2)[C@@H](C)CN([C@H](C)CO)C3=O)cc1	none
O=C1Nc2ccccc2N(C(=O)c2c(F)cccc2F)C1c1nc2ccccc2[nH]1 (stereo not given)	none (no result: DNMT1 inh, STEP inh, Scp-1 inhibitor)
Cn1cc(Cl)c(C(=O)Nc2nc3ccccc3s2)n1	none
CCCCCCCC/C=C\CCCCCCCC(=O)O	DNMT1 inh 59
CC1=NN(c2ccc(Cl)c(C(=O)O)c2)C(=O)/C1=C\c1ccc(-c2ccc(C(=O)O)cc2)o1	Scp-1 inhibitor 81
COc1ccc(Cl)cc1C(=O)NC(=S)Nc1cc(-c2nc3ccccc3[nH]2)ccc1C	NadD block 34
c1ccc(-c2nc(NCc3cccnc3)c3ccccc3n2)cc1	LMPTP block 58
COc1ccc(N=C2NC(=O)/C(=C\C=C\c3ccccc3)S2)cc1	NadD block 26
CN(/N=C/c1ccc(-c2ccc([N+](=O)[O-])cc2)o1)c1ccccc1	none
Brc1ccc(C2Nc3cccc4cccc(c34)N2)s1	DNMT1 inh 55
O=C1CSC(c2cn(-c3ccccc3)nc2-c2cc3ccccc3oc2=O)N1Cc1ccccc1 (stereo not given)	SUMO1 PPI mod 55
COc1ccc(C(=O)Nn2c(SCc3ccc([N+](=O)[O-])cc3)nc3ccccc3c2=O)cc1	NadD block 33.3
